Test results from ChEMBL document CHEMBL1143810, “Synthesis and antimalarial evaluation of a series of piperazinyl flavones” (Bioorg Med Chem Lett, 2007).

How the values were obtained:
Plasmodium falciparum [1] = assay: Antiplasmodial activity against Plasmodium falciparum D6; assay type: functional, organism-based
MRC5 = assay: Cytotoxicity against MRC5 cells; assay type: cell-based, Homo sapiens; details: for IC50: Homo sapiens, MRC5
In short: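 MRC5 cells were cultured for 5 days in the presence of drug, with viability read by colorimetric MTT. IC50 was taken from the concentration–response curve and is the mean of three independent experiments.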

[2] = Selectivity index, ratio of IC50 for MRC5 cells to IC50 for Plasmodium falciparum FcB1; assay type: functional
In short: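 Ratio of MRC5 IC50 to P. falciparum FcB1 IC50. MRC5 IC50 came from a 5-day drug exposure read by MTT. Parasite IC50 came from [³H]hypoxanthine incorporation in erythrocyte cultures. Both were taken from concentration–response curves as means of three independent experiments.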

Plasmodium falciparum [3] = assay: Antiplasmodial activity against Plasmodium falciparum FcB1; assay type: functional, organism-based
In short: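 P. falciparum FcB1 (chloroquine-resistant) was kept in continuous culture in human erythrocytes. Growth inhibition was read by [³H]hypoxanthine incorporation. IC50 was taken from the drug concentration–response curve and is the mean of three independent experiments.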

Plasmodium falciparum [4] = assay: Antiplasmodial activity against chloroquine-resistant Plasmodium falciparum K1; assay type: functional, organism-based
In short: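 Parasites kept in continuous culture on human erythrocytes; growth measured by [3H]hypoxanthine incorporation. IC50 taken from the drug concentration–response curve, mean of three independent experiments.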

Plasmodium falciparum [5] = assay: In vitro antiplasmodial activity against Plasmodium falciparum Thai
Plasmodium yoelii [6] = assay: Antiplasmodial activity as reduced parasitaemia against Plasmodium yoelii N67 infected Swiss mice (Mus musculus) at 50 mg/kg peroral dose; assay type: functional; details: route oral
In short: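 Peters 4-day suppressive test in mice infected with P. yoelii nigeriensis N67. Compound was given orally (0.5 ml) daily from day 0, at 10 or 50 mg/kg as per line. Groups had five mice, with a vehicle-only untreated group. Day-4 parasitemia was counted on Diff Quick-stained blood smears. % inhibition was calculated against untreated mice.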

Plasmodium yoelii [7] = assay: Antiplasmodial activity as reduced parasitaemia against Plasmodium yoelii N67 infected Swiss mice (Mus musculus) at 10 mg/kg peroral dose; assay type: functional; details: route oral
In short: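 4-day suppressive test in P. yoelii nigeriensis N67-infected mice, five per group. Dosing oral, once daily from day 0, 0.5 ml/mouse. Untreated group received vehicle only. Parasitemia read on day 4 from Diff Quick-stained blood smears. Percent inhibition calculated against untreated mice. Deaths counted at day 14.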

COc1ccc(-c2cc(=O)c3c(O)cc(OCC(=O)N4CCN(Cc5ccc(OC)c(OC)c5OC)CC4)cc3o2)cc1OCC(=O)N1CCN(Cc2ccc(OC)c(OC)c2OC)CC1
IC50 (Plasmodium falciparum [1]): 0.18 µM
IC50 (MRC5): 1 µM

CCOC(=O)COc1cc(-c2cc(=O)c3c(O)cc(OCC(=O)N4CCN(Cc5cccc(OC)c5OC)CC4)cc3o2)ccc1OC
IC50 (Plasmodium falciparum [1]): 2.4 µM

CCOC(=O)COc1cc(OCC(=O)N2CCN(Cc3ccc(OC)c(OC)c3OC)CC2)c2c(=O)cc(-c3ccc(OC)c(OCC(=O)OCC)c3)oc2c1
IC50 (Plasmodium falciparum [1]): 5.4 µM

COc1ccc(-c2cc(=O)c3c(O)cc(OCC(=O)N4CCN(Cc5ccc(OC)c(OC)c5OC)CC4)cc3o2)cc1O
IC50 (Plasmodium falciparum [1]): 5.3 µM

CCOC(=O)COc1cc(-c2cc(=O)c3c(O)cc(OCC(=O)N4CCN(Cc5ccccc5)CC4)cc3o2)ccc1OC
IC50 (Plasmodium falciparum [1]): 9.5 µM

CCOC(=O)COc1cc(-c2cc(=O)c3c(O)cc(OCC(=O)N4CCN(Cc5ccc(Cl)cc5)CC4)cc3o2)ccc1OC
IC50 (Plasmodium falciparum [1]): 6 µM

CCOC(=O)COc1cc(-c2cc(=O)c3c(O)cc(OCCN4CCN(Cc5ccc(OC)c(OC)c5OC)CC4)cc3o2)ccc1OC
IC50 (MRC5): 18 µM
Ratio IC50 [2]: 4.2
IC50 (Plasmodium falciparum [3]): 4.3 µM

CCOC(=O)COc1cc(-c2cc(=O)c3c(O)cc(OCC(=O)N4CCN(C(=O)OC(C)(C)C)CC4)cc3o2)ccc1OC
IC50 (MRC5): 3.8 µM
Ratio IC50 [2]: 2.1
IC50 (Plasmodium falciparum [3]): 1.8 µM

CCOC(=O)COc1cc(-c2cc(=O)c3c(O)cc(OCC(=O)N4CCN(Cc5ccc(OC)cc5)CC4)cc3o2)ccc1OC
IC50 (Plasmodium falciparum [3]): 8.9 µM

CCOC(=O)COc1cc(-c2cc(=O)c3c(O)cc(OCC(=O)N4CCN(Cc5ccc(OC)cc5OC)CC4)cc3o2)ccc1OC
IC50 (MRC5): 5.6 µM
Ratio IC50 [2]: 3.3
IC50 (Plasmodium falciparum [3]): 1.7 µM

CCOC(=O)COc1cc(-c2cc(=O)c3c(O)cc(OCC(=O)N4CCN(Cc5c(OC)cc(OC)cc5OC)CC4)cc3o2)ccc1OC
IC50 (MRC5): 9.5 µM
Ratio IC50 [2]: 5
IC50 (Plasmodium falciparum [3]): 1.9 µM

CCOC(=O)COc1cc(-c2cc(=O)c3c(O)cc(OCC(=O)N4CCN(Cc5ccc(OCc6ccccc6)c(OC)c5OC)CC4)cc3o2)ccc1OC
IC50 (MRC5): 10 µM
Ratio IC50 [2]: 3.6
IC50 (Plasmodium falciparum [3]): 2.8 µM

CCOC(=O)COc1cc(-c2cc(=O)c3c(O)cc(OCC(=O)N4CCN(Cc5ccc(O)c(OC)c5OC)CC4)cc3o2)ccc1OC
IC50 (MRC5): 10 µM
Ratio IC50 [2]: 16.7
IC50 (Plasmodium falciparum [3]): 0.6 µM
IC50 (Plasmodium falciparum [4]): 0.4 µM
IC50 (Plasmodium falciparum [5]): 1.2 µM

CCOC(=O)COc1cc(-c2cc(=O)c3c(O)cc(OCC(=O)N4CCN(C)CC4)cc3o2)ccc1OC
IC50 (Plasmodium falciparum [3]): 26 µM

COc1ccc(CN2CCN(C(=O)COc3ccc4c(=O)cc(-c5cc(C(C)(C)C)c(O)c(C(C)(C)C)c5)oc4c3)CC2)c(OC)c1OC
IC50 (MRC5): > 150 µM
Ratio IC50 [2]: >125
inhibition in vivo at 50 mg/kg (Plasmodium yoelii [6]): 38.5%
IC50 (Plasmodium falciparum [3]): 1.2 µM
inhibition in vivo at 10 mg/kg (Plasmodium yoelii [7]): 24.1%
IC50 (Plasmodium falciparum [4]): 0.4 µM
IC50 (Plasmodium falciparum [5]): 0.9 µM

COc1ccc(CN2CCN(C(=O)COc3ccc4c(=O)cc(-c5ccccc5)oc4c3)CC2)c(OC)c1OC
IC50 (Plasmodium falciparum [3]): 13 µM

COc1ccc(CN2CCN(C(=O)COc3cc(O)c4c(=O)cc(-c5ccccc5)oc4c3)CC2)c(OC)c1OC
IC50 (Plasmodium falciparum [3]): 14 µM

CCOC(=O)COc1cc(-c2cc(=O)c3c(O)cc(OCC(=O)N4CCN(Cc5cc(OC)c(OC)c(OC)c5)CC4)cc3o2)ccc1OC
IC50 (Plasmodium falciparum [1]): 4 µM

CCOC(=O)COc1cc(O)c2c(=O)cc(-c3ccc(OC)c(OCC(=O)N4CCN(Cc5ccc(OC)c(OC)c5OC)CC4)c3)oc2c1
IC50 (Plasmodium falciparum [1]): 6.2 µM

CCOC(=O)COc1cc(-c2cc(=O)c3c(O)cc(OCC(=O)N4CCN(Cc5ccc(OC)c(OC)c5OC)CC4)cc3o2)ccc1OC
IC50 (Plasmodium falciparum [1]): 0.5 µM
IC50 (MRC5): > 70 µM
Ratio IC50 [2]: >140
inhibition in vivo at 50 mg/kg (Plasmodium yoelii [6]): 43.1%
IC50 (Plasmodium falciparum [3]): 1 µM
inhibition in vivo at 10 mg/kg (Plasmodium yoelii [7]): 27.1%
IC50 (Plasmodium falciparum [4]): 13 µM
IC50 (Plasmodium falciparum [5]): 13 µM

CCOC(=O)COc1cc(-c2cc(=O)c3c(O)cc(OCC(=O)N4CCN(Cc5ccc(OC)c(OC)c5)CC4)cc3o2)ccc1OC
IC50 (Plasmodium falciparum [1]): 4.7 µM

COc1ccc(-c2cc(=O)c3c(O)cc(OCC(=O)N4CCN(Cc5ccc(OC)c(OC)c5OC)CC4)cc3o2)cc1OC1CCCC1
IC50 (MRC5): > 150 µM
Ratio IC50 [2]: >53
IC50 (Plasmodium falciparum [3]): 2.8 µM

CCOC(=O)COc1cc(-c2cc(=O)c3c(O)cc(OCC(=O)N4CC[N+]([O-])(Cc5ccc(OC)c(OC)c5OC)CC4)cc3o2)ccc1OC
IC50 (Plasmodium falciparum [3]): 19 µM

CCOC(=O)COc1cc(-c2cc(=O)c3c(O)cc(OCC(=O)N4CC[N+](C)(Cc5ccc(OC)c(OC)c5OC)CC4)cc3o2)ccc1OC
IC50 (Plasmodium falciparum [3]): 41 µM

COc1ccc(-c2cc(=O)c3c(O)cc(OCC(=O)N4CCN(Cc5ccc(OC)c(OC)c5OC)CC4)cc3o2)cc1OCC(=O)OC(C)(C)C
IC50 (MRC5): > 140 µM
Ratio IC50 [2]: >82
IC50 (Plasmodium falciparum [3]): 1.7 µM
IC50 (Plasmodium falciparum [4]): 1.4 µM
IC50 (Plasmodium falciparum [5]): 1.5 µM

CCCCCCOc1cc(-c2cc(=O)c3c(O)cc(OCC(=O)N4CCN(Cc5ccc(OC)c(OC)c5OC)CC4)cc3o2)ccc1OC
IC50 (Plasmodium falciparum [3]): 3.9 µM

CCN(CC)CCCC(C)Nc1ccnc2cc(Cl)ccc12 (stereo unspecified) [CHLOROQUINE]
Activity (MRC5; human, mrc5): Active
